The values that follow come from ChEMBL document CHEMBL3046679, “Design, synthesis, and biological activities of arylmethylamine substituted chlorotriazine and methylthiotriazine compounds” (J Agric Food Chem, 2011).

Calls of active or inactive are those of the source. No cut-off for these calls is given here.

The first assay has as its system Uromyces viciae-fabae. Put plainly: Fungicidal activity against Uromyces viciae-fabae assessed as inhibition of mycelia growth at 100 ppm. The format is functional, organism-based.
Settings: not given
Put shortly: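 Leaf-piece assay on bean at 100 ppm, with compound applied before spore inoculation and two replicates. Each well scored 99 for complete inhibition, 55 for partial and 0 for none; value is the mean score across replicates.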
Take `CC(C)Nc1nc(Cl)nc(NCc2cnc(Br)s2)n1`: the inhibition (in general, how much of the control response was suppressed) was “inactive”.

For the next assay, the system named is Phytophthora infestans. Kind of assay: Fungicidal activity against Phytophthora infestans assessed as inhibition of mycelia growth at 200 ppm.
Settings: not given
The format is functional, organism-based.
For the compound `CSc1nc(NCc2ccc(Cl)nc2)nc(NC(C)C)n1`, the inhibition result was “inactive”.
In the case of `CC(C)Nc1nc(Cl)nc(NCc2cnc(Br)s2)n1`, the inhibition result was “inactive”.

The next assay relates to Zymoseptoria tritici. Kind of assay: Fungicidal activity against Zymoseptoria tritici assessed as inhibition of mycelia growth at 100 ppm. Format: functional, organism-based.
Settings: not given
Take `CSc1nc(NCc2ccc(Cl)nc2)nc(NC(C)C)n1`: the inhibition result is “inactive”.
Regarding `CC(C)Nc1nc(Cl)nc(NCc2cnc(Br)s2)n1`, the inhibition result was “inactive”.

Another assay has as its system Botrytis cinerea. Put plainly: Fungicidal activity against Botryotinia fuckeliana assessed as inhibition of mycelia growth at 2 ppm. Format: functional, organism-based.
Settings: not given
Put shortly: (§1)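 Mycelial growth test in 96-well plates: compound incorporated into artificial growth medium at 2 ppm, two replicates per rate. Each well scored 99 for complete, 55 for partial or 0 for no inhibition. Values are the mean across replicates; azoxystrobin and prochloraz used as positive controls.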
On to `CSc1nc(NCc2ccc(Cl)nc2)nc(NC(C)C)n1`, for which the inhibition entry was “Active”.
Still for that read-out and setting: under `CC(C)Nc1nc(Cl)nc(NCc2cnc(Br)s2)n1` stands “inactive”.

The subject of a further assay is Fusarium graminearum. Put plainly: Fungicidal activity against Fusarium graminearum assessed as inhibition of mycelia growth at 2 ppm.
Settings: not given
The format is functional, organism-based. In short, it runs like this: as §1
In the case of `CSc1nc(NCc2ccc(Cl)nc2)nc(NC(C)C)n1`, the inhibition entry was “inactive”.
On to `CC(C)Nc1nc(Cl)nc(NCc2cnc(Br)s2)n1`, for which the inhibition result was “inactive”.

For the next assay, the system named is Alternaria solani. Kind of assay: Fungicidal activity against Alternaria solani assessed as inhibition of mycelia growth at 2 ppm.
Settings: not given
Format: functional, organism-based. Put shortly: as §1
On to `CSc1nc(NCc2ccc(Cl)nc2)nc(NC(C)C)n1`, for which the inhibition result is “inactive”.
Take `CC(C)Nc1nc(Cl)nc(NCc2cnc(Br)s2)n1`: the inhibition entry is “inactive”.

The test system of the next assay is Pythium dissimile. Put plainly: Fungicidal activity against Pythium dissimile assessed as inhibition of mycelia growth at 2 ppm.
Settings: not given
Format: functional, organism-based. In short, it runs like this: as §1
With `CSc1nc(NCc2ccc(Cl)nc2)nc(NC(C)C)n1`, the inhibition result is “inactive”.
`CC(C)Nc1nc(Cl)nc(NCc2cnc(Br)s2)n1`: the inhibition result was “inactive”.

The test system of another assay is Digitaria sanguinalis. Put plainly: Herbicidal activity against Digitaria sanguinalis (hairy crabgrass) assessed as growth inhibition at 1 kg/ha preemergence treatment by glasshouse test. Format: functional. To be noted: pre-emergence, read-out: GI. In short, it runs like this: (§2)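 Glasshouse screen with pre- or postemergence application at 1.0 kg/ha. Result given as percent inhibition of plant growth; norflurazon and glyphosate used as controls.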
In the case of `CSc1nc(NCc2ccc(Cl)nc2)nc(NC(C)C)n1`, the inhibition of growth at 1000 g/ha came out at 0%.

The next assay concerns Stellaria media. Kind of assay: Herbicidal activity against Stellaria media assessed as growth inhibition at 1 kg/ha preemergence treatment by glasshouse test. Format: functional. To be noted: pre-emergence, read-out: GI. In short, it runs like this: as §2
As for `CSc1nc(NCc2ccc(Cl)nc2)nc(NC(C)C)n1`, the inhibition of growth at 1000 g/ha came out at 90%.

A further assay deals with Lolium perenne. Put plainly: Herbicidal activity against Lolium perenne (perennial ryegrass) assessed as growth inhibition at 1 kg/ha preemergence treatment by glasshouse test. The format is functional. To be noted: pre-emergence, read-out: GI. In short, it runs like this:
as §2
For the compound `CSc1nc(NCc2ccc(Cl)nc2)nc(NC(C)C)n1`, the inhibition of growth at 1000 g/ha stood at 10%.

For a further assay, the system named is Amaranthus retroflexus. Kind of assay: Herbicidal activity against Amaranthus retroflexus assessed as growth inhibition at 1 kg/ha preemergence treatment by glasshouse test. To be noted: pre-emergence, read-out: GI. The format is functional. Put shortly:
as §2
As to `CSc1nc(NCc2ccc(Cl)nc2)nc(NC(C)C)n1`, the inhibition of growth at 1000 g/ha amounted to 100%.

In the next assay the test system is Digitaria sanguinalis. Kind of assay: Herbicidal activity against Digitaria sanguinalis (hairy crabgrass) assessed as growth inhibition at 1 kg/ha postemergence treatment by glasshouse test. Format: functional. To be noted: post-emergence, read-out: GI. Put shortly: as §2
`CSc1nc(NCc2ccc(Cl)nc2)nc(NC(C)C)n1`: the inhibition of growth at 1000 g/ha turned out to be 90%.

A further assay deals with Stellaria media. Put plainly: Herbicidal activity against Stellaria media assessed as growth inhibition at 1 kg/ha postemergence treatment by glasshouse test. The format is functional. To be noted: post-emergence, read-out: GI. Put shortly: as §2
Take `CSc1nc(NCc2ccc(Cl)nc2)nc(NC(C)C)n1`: the inhibition of growth at 1000 g/ha was 100%.

For another assay, the system named is Lolium perenne. Put plainly: Herbicidal activity against Lolium perenne (perennial ryegrass) assessed as growth inhibition at 1 kg/ha postemergence treatment by glasshouse test. Format: functional. To be noted: post-emergence, read-out: GI. In short, it runs like this: as §2
With `CSc1nc(NCc2ccc(Cl)nc2)nc(NC(C)C)n1`, the inhibition of growth at 1000 g/ha came out at 50%.

The next assay relates to Amaranthus retroflexus. Put plainly: Herbicidal activity against Amaranthus retroflexus assessed as growth inhibition at 1 kg/ha postemergence treatment by glasshouse test. Format: functional. To be noted: post-emergence, read-out: GI. In short, it runs like this: as §2
Consider `CSc1nc(NCc2ccc(Cl)nc2)nc(NC(C)C)n1`, for which the inhibition of growth at 1000 g/ha was 70%.

In a further assay the test system is Poa annua. Kind of assay: Herbicidal activity against Poa annua assessed as growth inhibition at 32 ppm by 96-well plate test. Format: functional. To be noted: read-out: GI. In short, it runs like this:
(§3)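 96-well plate herbicide screen: Arabidopsis thaliana at 10 ppm and Poa annua at 32 ppm, two replicates. Plates incubated seven days in a controlled-environment cabinet. Each replicate scored 0 (no visible effect) or 99 (herbicidal effect); values are the mean of the two. Atrazine used as reference.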
Turning to `CSc1nc(NCc2ccc(Cl)nc2)nc(NC(C)C)n1`, the inhibition of growth at 32 ppm turned out to be 0%.

Another assay has as its system Arabidopsis thaliana. Put plainly: Herbicidal activity against Arabidopsis thaliana assessed as growth inhibition at 10 ppm by 96-well plate test. To be noted: read-out: GI. The format is functional. Put shortly: as §3
With `CSc1nc(NCc2ccc(Cl)nc2)nc(NC(C)C)n1`, the inhibition of growth at 10 ppm is 99%.

For a further assay, the system named is Echinochloa crus-galli. Put plainly: Herbicidal activity against Echinochloa crus-galli (barnyard grass) at 1.5 kg/ha postemergence treatment measured after 10 days by glasshouse test. Format: functional. To be noted: post-emergence, 240 h. Put shortly:
(§4)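 Glasshouse pre/postemergence test, each treatment in triplicate. Above-ground fresh weight measured 10 days after treatment. Result expressed as percent inhibition versus control, from 0 (no control) to 100 (complete control); glyphosate used as positive control.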
`CSc1nc(NCc2ccc(Cl)nc2)nc(NC(C)C)n1` registered an inhibition at 1500 g/ha of 88.6%.
Still for that read-out and setting: under `CC(C)Nc1nc(Cl)nc(NCc2cnc(Br)s2)n1` stands 10.4%.

The next assay concerns Brassica napus. Put plainly: Herbicidal activity against Brassica napus (oilseed rape) at 1.5 kg/ha postemergence treatment measured after 10 days by glasshouse test. The format is functional. To be noted: post-emergence, 240 h. In short, it runs like this:
as §4
As for `CSc1nc(NCc2ccc(Cl)nc2)nc(NC(C)C)n1`, the inhibition at 1500 g/ha is 100%.
As for `CC(C)Nc1nc(Cl)nc(NCc2cnc(Br)s2)n1`, the inhibition at 1500 g/ha was 10%.

For the next assay, the system named is Echinochloa crus-galli. Kind of assay: Herbicidal activity against Echinochloa crus-galli (barnyard grass) at 1.5 kg/ha preemergence treatment measured after 10 days by glasshouse test. The format is functional. To be noted: pre-emergence, 240 h. Put shortly: as §4
Compound `CSc1nc(NCc2ccc(Cl)nc2)nc(NC(C)C)n1` returned an inhibition at 1500 g/ha of 88.6%.
`CC(C)Nc1nc(Cl)nc(NCc2cnc(Br)s2)n1` came in with an inhibition at 1500 g/ha of 11.3%.

The test system of a further assay is Brassica napus. Put plainly: Herbicidal activity against Brassica napus (oilseed rape) at 1.5 kg/ha preemergence treatment measured after 10 days by glasshouse test. To be noted: pre-emergence, 240 h. The format is functional. Put shortly: as §4
`CSc1nc(NCc2ccc(Cl)nc2)nc(NC(C)C)n1` showed an inhibition at 1500 g/ha of 100%.
In turn, `CC(C)Nc1nc(Cl)nc(NCc2cnc(Br)s2)n1` came in with an inhibition at 1500 g/ha of 5.2%.

In a further assay the test system is Heliothis virescens. Kind of assay: Insecticidal activity against Lepidoptera Heliothis virescens (tobacco budworm) assessed as mortality at 1000 ppm by leaf-disk assay. Format: functional, organism-based.
Settings: not given
Put shortly:
(§5)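 Leaf-disk assay at 1000 ppm, three replicates. Plates kept 5–9 days in controlled-environment cabinets. Mortality judged against untreated wells: 99 for significant mortality, 0 otherwise. Values are the mean of three; thiamethoxam and indoxacarb used as positive controls.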
Consider `CSc1nc(NCc2ccc(Cl)nc2)nc(NC(C)C)n1`, for which the mortality result was “inactive”.
Regarding `CC(C)Nc1nc(Cl)nc(NCc2cnc(Br)s2)n1`, the mortality entry was “inactive”.

The subject of another assay is Aphididae. Put plainly: Insecticidal activity against Aphididae (aphids) assessed as mortality at 1000 ppm by leaf-disk assay. The format is functional, organism-based.
Settings: not given
Put shortly: as §5
`CC(C)Nc1nc(Cl)nc(NCc2cnc(Br)s2)n1`: the mortality result is “inactive”.
